Assay results reported in PubChem BioAssay.
Active and inactive are the calls of the source.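 Rule for the calls, unless noted: active = current rise at least 3 SD above the untreated control mean in each of two repeat wells; inactive = the rest.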

Legend:
[1] = nonspecific flux increase, KCNQ1-free cells – parental CHO cells, counter-screen for KCNQ1 potentiator project (AID 493006;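 active = duplicate-averaged activation above buffer control mean plus 5 SD of those controls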;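 for activation: fluorescence ratio of max minus min over baseline after K+ and Tl+ depolarization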); conditions: parental CHO-K1 cells, FluxOR thallium flux, at 10 µM; active compounds read high
Outline: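 Material: untransfected host CHO-K1 cells with FluxOR thallium dye. Timing: overnight 37 °C plating, 90 min RT dye, 20 min compound. Detection: kinetic FluxOR fluorescence, 10 s baseline, 110 s after stimulus. Read-out basis: max-minus-min fluorescence over baseline, percent of buffer-to-R-L3 span. Replicates: duplicate wells per compound, percent values averaged.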

[2] = biological target: Potassium voltage-gated channel subfamily KQT member 1 (Homo sapiens) (UniProt P51787); assay: enhancement of KCNQ1 channel thallium flux – FluxOR thallium flux, CHO cells, duplicates, confirmation (AID 493007;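 active = potentiation averaged over duplicate wells exceeding buffer-only control mean by more than 3 SD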;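 for outcome: cells depolarized by a potassium plus thallium sulfate stimulus after compound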); conditions: KCNQ1 cell line, FluxOR thallium flux fluorescence, at 10 µM; active compounds read high, % of reference activator effect, buffer zero
Outline: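 Test system – KCNQ1-expressing CHO cell line · Incubation – FluxOR dye loading 90 min, compound exposure 20 min, room temperature · Detection – FluxOR Tl+ flux fluorescence, 10 s baseline plus 110 s recording · Controls – buffer-only wells as 0% and R-L3 activator as 100%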

[3] = biological target: Potassium voltage-gated channel subfamily KQT member 2 (Rattus norvegicus) (UniProt O88943); assay: KCNQ2 thallium flux enhancement – KCNQ2-CHO-K1 cells, selectivity assay for KCNQ1 potentiator project (AID 493009;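 active = mean duplicate potentiation above the buffer control mean plus 5 SD of buffer wells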;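 note: assay conditions were tuned for KCNQ1 rather than KCNQ2 modulators; signal is max minus min fluorescence divided by baseline after thallium stimulus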); conditions: FluxOR thallium flux fluorescence, at 10 µM; active compounds read high, scaled: buffer 0, activator control 100
[4] = biological target: Potassium voltage-gated channel subfamily KQT member 1 (Homo sapiens) (UniProt P51787); assay: KCNQ1 activators by electrophysiology – IonWorks patch clamp, KCNQ1-CHO cells, orthogonal assay for KCNQ1 potentiator project, confirmation (AID 493184); conditions: automated patch clamp current, at 10 µM; active compounds read high;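 for current potentiation: percent change of the same well's current before compound addition so 0% = no change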
Outline: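 Read-out: Percent current increase versus pre-compound level | Assay system: CHO cells carrying KCNQ1 | Measured by: Automated perforated-patch electrophysiology | Medium: External bath solution at pH 7.4 | Dosing: One dose, 10 µM final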

Sequence of Potassium voltage-gated channel subfamily KQT member 2 (Rattus norvegicus) (O88943 whole entry, looked up): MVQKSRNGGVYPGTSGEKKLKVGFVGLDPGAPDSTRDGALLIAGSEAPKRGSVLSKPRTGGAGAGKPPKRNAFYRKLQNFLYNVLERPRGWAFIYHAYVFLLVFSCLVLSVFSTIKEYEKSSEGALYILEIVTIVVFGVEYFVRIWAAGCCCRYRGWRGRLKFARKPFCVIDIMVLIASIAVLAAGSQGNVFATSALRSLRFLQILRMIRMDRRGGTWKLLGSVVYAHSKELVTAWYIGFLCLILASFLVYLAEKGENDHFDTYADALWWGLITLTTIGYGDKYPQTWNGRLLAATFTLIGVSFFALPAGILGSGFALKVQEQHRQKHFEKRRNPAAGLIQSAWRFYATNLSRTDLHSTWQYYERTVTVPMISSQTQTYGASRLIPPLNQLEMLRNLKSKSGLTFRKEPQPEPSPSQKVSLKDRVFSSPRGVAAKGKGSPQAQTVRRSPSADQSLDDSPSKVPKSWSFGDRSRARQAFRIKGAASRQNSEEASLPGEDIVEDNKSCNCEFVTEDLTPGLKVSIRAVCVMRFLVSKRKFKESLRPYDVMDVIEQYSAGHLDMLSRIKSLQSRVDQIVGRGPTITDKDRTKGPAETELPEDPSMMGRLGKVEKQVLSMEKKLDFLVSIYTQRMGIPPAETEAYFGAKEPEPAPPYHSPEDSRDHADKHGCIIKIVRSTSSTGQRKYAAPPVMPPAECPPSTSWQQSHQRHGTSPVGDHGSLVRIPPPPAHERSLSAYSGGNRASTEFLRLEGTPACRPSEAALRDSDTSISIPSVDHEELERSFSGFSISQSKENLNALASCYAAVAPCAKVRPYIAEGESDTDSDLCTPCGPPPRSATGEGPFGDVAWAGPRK
Sequence of Potassium voltage-gated channel subfamily KQT member 1 (Homo sapiens) (P51787 whole entry, looked up): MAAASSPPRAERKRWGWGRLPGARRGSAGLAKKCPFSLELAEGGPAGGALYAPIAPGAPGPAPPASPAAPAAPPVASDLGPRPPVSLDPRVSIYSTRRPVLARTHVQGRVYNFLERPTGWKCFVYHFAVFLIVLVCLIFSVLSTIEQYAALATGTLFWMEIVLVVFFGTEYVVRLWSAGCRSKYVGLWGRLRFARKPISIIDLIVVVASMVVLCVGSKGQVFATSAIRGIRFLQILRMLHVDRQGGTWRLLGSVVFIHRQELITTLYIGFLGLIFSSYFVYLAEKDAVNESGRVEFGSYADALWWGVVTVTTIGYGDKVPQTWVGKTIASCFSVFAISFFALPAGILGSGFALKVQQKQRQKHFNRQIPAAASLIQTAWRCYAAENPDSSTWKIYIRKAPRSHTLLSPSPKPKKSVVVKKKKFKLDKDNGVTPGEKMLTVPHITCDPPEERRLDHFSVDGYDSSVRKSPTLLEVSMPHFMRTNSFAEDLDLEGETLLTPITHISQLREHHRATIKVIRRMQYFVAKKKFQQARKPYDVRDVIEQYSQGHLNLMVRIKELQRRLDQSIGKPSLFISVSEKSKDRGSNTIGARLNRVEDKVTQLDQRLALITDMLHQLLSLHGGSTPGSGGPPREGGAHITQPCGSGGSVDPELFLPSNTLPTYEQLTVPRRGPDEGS

Cc1cc(/C=N/NC(=O)c2nn(C)cc2Cl)c(C)n1-c1cccc(Br)c1
outcome [1]: inactive
outcome [2]: inactive
outcome [3]: inactive
outcome [4]: inactive

COc1ccc(NC(=O)CN(C)C(=O)c2ccc(N3CCOCC3)c([N+](=O)[O-])c2)cc1
activation [1]: 151% (active)
potentiation [2]: 22% (active)
potentiation [3]: 186% (active)
outcome [4]: inactive

C/C(=N\NC(=S)Nc1ccc(C)cc1)c1cc2ccccc2o1
outcome [1]: inactive
potentiation [2]: 97% (active)
potentiation [3]: 169% (active)
outcome [4]: inactive

COc1ccc(CN(C)C(=O)c2cccc(NS(=O)(=O)c3ccccc3)c2)cc1F
outcome [1]: inactive
outcome [2]: inactive
outcome [3]: inactive
outcome [4]: inactive

O=C1NC(=S)SC1=C1CCCC1
activation [1]: 142% (active)
potentiation [2]: 24.5% (active)
potentiation [3]: 166% (active)
outcome [4]: inactive

CC(C)(C)C1CCc2c(sc(NC(=O)C3CC=CCC3C(=O)O)c2C#N)C1 (stereo not given)
activation [1]: 178% (active)
potentiation [2]: 53% (active)
potentiation [3]: 184% (active)
outcome [4]: inactive

CCC(/C=N/NC(=O)C1COc2ccccc2O1)CC (stereo not given)
outcome [1]: inactive
outcome [2]: inactive
outcome [3]: inactive
outcome [4]: inactive

O=C(N/N=C/c1ccc(Sc2ccccn2)o1)c1cc2ccccc2cc1O
activation [1]: 213% (active)
potentiation [2]: 70% (active)
potentiation [3]: 277% (active)
outcome [4]: inactive

CCCCCCCCCCCC(=O)NC(Cc1ccc(OC)c([N+](=O)[O-])c1)C(=O)O (stereo not given)
activation [1]: 372% (active)
potentiation [2]: 116% (active)
potentiation [3]: 349% (active)
outcome [4]: inactive

O=C(Nc1nnc(-c2ccc3c(c2)CCCC3)o1)c1c(F)cccc1F
activation [1]: 148% (active)
potentiation [2]: 25% (active)
potentiation [3]: 182% (active)
current potentiation [4]: 20.7% (active)

COC(=O)c1c(NS(=O)(=O)c2ccc3ccccc3c2)sc2c1CCCC2
activation [1]: 216% (active)
potentiation [2]: 60.5% (active)
potentiation [3]: 232% (active)
outcome [4]: inactive

CC1CCCC(NC(=S)NC(=O)c2cncc(Br)c2)C1C (stereo not given)
outcome [1]: inactive
potentiation [2]: 32% (active)
outcome [3]: inactive
outcome [4]: inactive

O=C(NC1CCCC1)C(c1cccnc1)N(C(=O)c1csnn1)C1CC1 (stereo not given)
outcome [1]: inactive
outcome [2]: inactive
outcome [3]: inactive
outcome [4]: inactive

CC(=O)NC(C1C(=O)CC(C)(C)CC1=O)(C(F)(F)F)C(F)(F)F
outcome [1]: inactive
outcome [2]: inactive
outcome [3]: inactive
outcome [4]: inactive

CC1CCN(C(=S)NC(=O)c2ccccc2)CC1
outcome [1]: inactive
outcome [2]: inactive
potentiation [3]: 150% (active)
outcome [4]: inactive

O=C(COC(=O)C1C2CC3OC(=O)C1C3C2)Nc1ccc(Cl)cc1 (stereo not given)
outcome [1]: inactive
outcome [2]: inactive
outcome [3]: inactive
outcome [4]: inactive

O=C(NNC(=S)NC(=O)c1sc2ccccc2c1Cl)c1ccc(Cl)cc1
activation [1]: 320% (active)
potentiation [2]: 168% (active)
potentiation [3]: 319% (active)
outcome [4]: inactive

CNC(=O)c1cc(-c2ccc(Cl)cc2)n(-c2ccccc2)n1
outcome [1]: inactive
outcome [2]: inactive
outcome [3]: inactive
outcome [4]: inactive

S=c1nc(-c2ccccc2)[nH]n1-c1ccccc1
activation [1]: 504% (active)
potentiation [2]: 210% (active)
potentiation [3]: 532% (active)
outcome [4]: inactive

CCCN(Cc1ccccc1)C(=S)NC(=O)c1ccccc1[N+](=O)[O-]
activation [1]: 430% (active)
potentiation [2]: 177% (active)
potentiation [3]: 452% (active)
outcome [4]: inactive

Cc1c(CN(C)C)c2c(n1C)C(=O)c1ccc(Br)cc1-2
activation [1]: 146% (active)
potentiation [2]: 53% (active)
potentiation [3]: 159% (active)
outcome [4]: inactive

S=c1[nH]c(-c2ccc(Cl)cc2)cs1
activation [1]: 634% (active)
potentiation [2]: 206% (active)
potentiation [3]: 525% (active)
outcome [4]: inactive

O=C(NC(=S)Nc1ccccc1Cl)c1csnn1
activation [1]: 450% (active)
potentiation [2]: 174% (active)
potentiation [3]: 510% (active)
outcome [4]: inactive

CCCn1c(N)c(C(=O)CSc2nc(C)nc3sc(C)c(C)c23)c(=O)[nH]c1=O
activation [1]: 166% (active)
potentiation [2]: 23% (active)
potentiation [3]: 194% (active)
outcome [4]: inactive

C=CCN(CC=C)C(=S)NC(=O)Cc1cccc2ccccc12
activation [1]: 210% (active)
potentiation [2]: 68.5% (active)
potentiation [3]: 245% (active)
outcome [4]: inactive

O=C(c1ccc(COc2ccc(Cl)cc2)o1)N1CCN(Cc2ccc3c(c2)OCO3)CC1
outcome [1]: inactive
potentiation [2]: 25% (active)
outcome [3]: inactive
outcome [4]: inactive

CCc1nccn1S(=O)(=O)c1ccc2ccc(C)cc2c1
outcome [1]: inactive
outcome [2]: inactive
outcome [3]: inactive
outcome [4]: inactive

Cc1ccc2cc(CN(C(=O)c3ccco3)c3ccccc3C)c(=O)[nH]c2c1
outcome [1]: inactive
outcome [2]: inactive
outcome [3]: inactive
outcome [4]: inactive

O=C(CN1C(=O)CNC1=O)Nc1cccc(C(F)(F)F)c1
outcome [1]: inactive
outcome [2]: inactive
outcome [3]: inactive
outcome [4]: inactive

Cc1cccc(/C=N/n2c(COc3ccccc3)n[nH]c2=S)c1
outcome [1]: inactive
potentiation [2]: 60.5% (active)
potentiation [3]: 142% (active)
outcome [4]: inactive

COC(=O)C1=C(C(=O)OC)[C@@H]2N(C)c3ccccc3[C@@]23C[C@@H](C(=O)OC)N(C(=O)c2ccc(Br)cc2)C3=N1
activation [1]: 158% (active)
potentiation [2]: 104% (active)
potentiation [3]: 204% (active)
outcome [4]: inactive

CCc1ccc2nc(NC(=O)c3cc(C)on3)sc2c1
activation [1]: 157% (active)
potentiation [2]: 55% (active)
potentiation [3]: 151% (active)
outcome [4]: inactive

O=C(NN=C1c2ccccc2-c2ccccc21)c1cccc(Br)c1
activation [1]: 196% (active)
potentiation [2]: 42.5% (active)
potentiation [3]: 154% (active)
outcome [4]: inactive

O=C(NC(=S)Nc1nc2ccccc2s1)c1cccs1
activation [1]: 400% (active)
potentiation [2]: 180% (active)
potentiation [3]: 389% (active)
outcome [4]: inactive

Cc1cc(O)ccc1N=Cc1c(C(F)(F)F)[nH][nH]c1=O
outcome [1]: inactive
outcome [2]: inactive
outcome [3]: inactive
outcome [4]: inactive

OC(C#CCCN1CCCCC1)(c1ccccc1)c1ccccc1
outcome [1]: inactive
outcome [2]: inactive
outcome [3]: inactive
outcome [4]: inactive

Oc1c(Br)cc(Br)cc1C=Nc1cccc2ncccc12
activation [1]: 166% (active)
outcome [2]: inactive
outcome [3]: inactive
outcome [4]: inactive

COc1ccc(S(=O)(=O)NCCOc2ccccc2)cc1OC
outcome [1]: inactive
outcome [2]: inactive
outcome [3]: inactive
outcome [4]: inactive

CCn1c(=S)[nH]c2c(c1=O)C(C)(C)Cc1ccccc1-2
activation [1]: 150% (active)
outcome [2]: inactive
outcome [3]: inactive
outcome [4]: inactive

O=c1c(-c2ccc(Cl)cc2)[n+]([O-])c2ccccc2n1O
activation [1]: 190% (active)
outcome [2]: inactive
potentiation [3]: 184% (active)
outcome [4]: inactive

Cc1sc(-n2c(C)cc(/C=C3\SC(=S)NC3=O)c2C)c(C#N)c1C
activation [1]: 145% (active)
potentiation [2]: 36% (active)
outcome [3]: inactive
outcome [4]: inactive

Cc1ccc2cc3cc(C(=O)NC4CC4)oc3nc2c1
outcome [1]: inactive
outcome [2]: inactive
outcome [3]: inactive
outcome [4]: inactive

CCOC(=O)c1sc2ncnc(NCC(c3cccs3)N(C)C)c2c1C (stereo not given)
activation [1]: 255% (active)
potentiation [2]: 87% (active)
potentiation [3]: 263% (active)
outcome [4]: inactive

Fc1cccc(/C=N/Nc2ccc3ccccc3n2)c1
outcome [1]: inactive
outcome [2]: inactive
outcome [3]: inactive
outcome [4]: inactive

Cc1ccc(C(=O)CC(=O)c2cc(Cl)ccc2O)cc1
activation [1]: 150% (active)
potentiation [2]: 42.5% (active)
potentiation [3]: 152% (active)
outcome [4]: inactive

COC(=O)c1sccc1NC(=S)NCc1ccc(Cl)cc1
activation [1]: 144% (active)
potentiation [2]: 62.5% (active)
outcome [3]: inactive
outcome [4]: inactive

Cc1ccc(C2=NOC(=O)/C2=C\C=C\c2ccccc2)cc1
outcome [1]: inactive
outcome [2]: inactive
outcome [3]: inactive
outcome [4]: inactive

CCN(C(=S)NC(=O)c1ccccc1Br)C1CCCCC1
activation [1]: 358% (active)
potentiation [2]: 124% (active)
potentiation [3]: 370% (active)
outcome [4]: inactive

O=c1[nH]c(=S)[nH]c2sc3c(c12)CCCCCC3
activation [1]: 138% (active)
outcome [2]: inactive
outcome [3]: inactive
outcome [4]: inactive

COc1ccc(NC(=O)CC2C(=O)N(c3ccc(Cl)cc3)C(=S)N2NC(=O)c2cccc(F)c2)cc1 (stereo not given)
outcome [1]: inactive
outcome [2]: inactive
outcome [3]: inactive
outcome [4]: inactive

Cc1cc(NC(c2cccnc2)c2c(C)[nH]c3ccccc23)no1 (stereo not given)
outcome [1]: inactive
outcome [2]: inactive
outcome [3]: inactive
outcome [4]: inactive

COc1ccccc1OCCc1nnc(N)s1
outcome [1]: inactive
outcome [2]: inactive
outcome [3]: inactive
outcome [4]: inactive

COCCCN=C1NN=C(c2cc(C)n(-c3ccccc3F)c2C)CS1
outcome [1]: inactive
outcome [2]: inactive
outcome [3]: inactive
outcome [4]: inactive

Cc1ccc(C(=O)Nc2nnn(C)n2)cc1
outcome [1]: inactive
outcome [2]: inactive
outcome [3]: inactive
outcome [4]: inactive

COc1ccccc1C(=O)NNC(=O)C(=O)Nc1ccc(C)cc1
activation [1]: 534% (active)
potentiation [2]: 182% (active)
potentiation [3]: 593% (active)
outcome [4]: inactive

N#CCn1c(CCl)nc2ccccc2c1=O
outcome [1]: inactive
outcome [2]: inactive
outcome [3]: inactive
outcome [4]: inactive

Cc1ccc(O)c(C(=O)CC(=O)c2ccccc2Cl)c1
activation [1]: 158% (active)
potentiation [2]: 72.5% (active)
potentiation [3]: 144% (active)
outcome [4]: inactive

Cc1cc(C=NCCO)c(C)n1-c1cc(Cl)ccc1Cl
outcome [1]: inactive
outcome [2]: inactive
outcome [3]: inactive
outcome [4]: inactive

O=C(COc1ccccc1F)Nc1ccc(S(=O)(=O)NCc2ccco2)cc1
outcome [1]: inactive
outcome [2]: inactive
outcome [3]: inactive
outcome [4]: inactive

C=CCN(CC=C)C(=S)NC(=O)c1ccc(C)c(Br)c1
activation [1]: 779% (active)
potentiation [2]: 270% (active)
potentiation [3]: 688% (active)
outcome [4]: inactive
